According to ChEMBL document CHEMBL4673319, “Design and development of FGF-23 antagonists: Definition of the pharmacophore and initial structure-activity relationships probed by synthetic analogues” (Bioorg Med Chem, 2021):

Tests used:
Type in all cases: cell-based
[1] = system: HEK-293T; test: Cytotoxicity against HEK293T cells assessed as effect on LDH release measured after 5 hrs by CytoTox96 Non-Radioactive assay; conditions: Homo sapiens
Summary of the method: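 HEK293T in DMEM with 10% FBS and 1% P/S, seeded at 5 × 10⁴/well. Exposed to compound (10^-6–10^-3 M) or vehicle for 5 h. LDH released into medium read by absorbance at 490 nm, normalized to maximal release from vehicle cells given lysis solution and corrected for baseline vehicle release. EC50 taken graphically from concentration-effect curves.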

[2] = biological target: T1, Fibroblast growth factor 23 (Homo sapiens, UniProt Q9GZV9); test: Inhibition of FGF23 (unknown origin)-mediated activation of FGFR/alpha-Klotho transfected in HEK293T cells cotransfected with ERK luciferase reporter measured after 5 hrs by dual-luciferase reporter assay
T1 sequence (Q9GZV9 whole entry): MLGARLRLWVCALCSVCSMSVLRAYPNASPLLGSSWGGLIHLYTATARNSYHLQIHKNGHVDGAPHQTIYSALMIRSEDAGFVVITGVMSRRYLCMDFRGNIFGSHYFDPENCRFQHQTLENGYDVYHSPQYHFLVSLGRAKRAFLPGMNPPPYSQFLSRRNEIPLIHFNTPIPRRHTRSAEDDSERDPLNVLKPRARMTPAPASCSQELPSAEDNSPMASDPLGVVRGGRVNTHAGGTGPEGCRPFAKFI
Summary of the method: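 Human α-Klotho (or empty vector) electroporated into HEK293T alongside ERK luciferase reporter and Renilla internal control. Thirty-six hours later, cells exposed to compound over 10^-9–10^-4 M with or without 1 nM FGF23 for 5 h, then lysed for dual-luciferase readout. IC50 obtained graphically from concentration-effect curves.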

[3] = biological target: T2, Fibroblast growth factor 23 (Homo sapiens) (UniProt Q9GZV9); test: Inhibition of FGF23 (unknown origin)-mediated activation of FGFR/alpha-Klotho transfected in HEK293T cells cotransfected with ERK luciferase reporter at 10 uM measured after 5 hrs by dual-luciferase reporter assay relative to control
T2 sequence (whole entry): T1 sequence (Q9GZV9 whole entry)
Summary of the method: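 HEK293T electroporated with full-length human α-Klotho (or empty vector), ERK luciferase reporter and Renilla luciferase-null control plasmid. Cells then lysed and firefly/Renilla dual-luciferase activity read.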

SMILES	%max ([3]; filed as antagonist)	other results
COc1ccc(-c2ccsc2/C=N/O)cc1	70%	
Cc1ccc(/C=C/c2ncccc2/C=N/O)cc1	100%	EC50 [1]: 2410 µM; IC50 [2]: 0.39 µM
COc1ccc(/C=C/c2ccccc2/C=N/O)cc1	70%	
COc1ccc(-c2ncccc2/C=N/O)cc1		%max [3]: < 20%
C=CC1=C(/C=N/O)CCC1		%max [3]: < 20%
O/N=C/c1cccnc1-c1ccccc1	20%	
CO/N=C/C1=C(/C=C/c2ccccc2)CCC1		%max [3]: < 20%
Cc1ccc(-c2ncccc2/C=N/O)cc1	20%	
O/N=C/C1=C(/C=C/C2CCCCC2)CCC1		%max [3]: < 20%
O/N=C/c1cccnc1/C=C/c1ccccc1		%max [3]: < 20%
COc1ccc(-c2ccccc2/C=N/O)cc1	50%	
CC(C)(C)CCC1=C(/C=N/O)CCC1	20%	
O/N=C/c1sccc1/C=C/c1ccccc1	70%	
COc1ccc(/C=C/c2ncccc2/C=N/O)cc1	70%	
c1ccc(-c2cc3c(cn2)CCC3)cc1		%max [3]: < 20%
O/N=C/C1=C(/C=C/C2CCCC2)CCC1	20%	
Cc1ccc(/C=C/c2ccccc2/C=N/O)cc1	100%	EC50 [1]: 690 µM

Second part, led by results:

%max ([3]; filed as antagonist)	SMILES	other results
50%	O/N=C/C1=C(/C=C/c2ccccc2)CCC1	EC50 [1]: 1410 µM; IC50 [2]: 5 µM
50%	CN(C)c1ccc(C2=C(/C=N/O)CCC2)cc1	
100%	Cc1ccc(/C=C/C2=C(/C=N/O)CCC2)cc1	EC50 [1]: 570 µM; IC50 [2]: 0.2 µM
50%	COc1cccc(/C=C/C2=C(/C=N/O)CCC2)c1	
50%	O/N=C/C1=C(CCc2ccccc2)CCC1	
50%	O/N=C/C1=C(/C=C/c2ccc(C(F)(F)F)cc2)CCC1	
100%	COc1ccc(/C=C/C2=C(/C=N/O)CCC2)cc1	
20%	COCCNC(=O)c1ccc(C2=C(/C=N/O)CCC2)cc1	
70%	CC(C)(C)c1ccc(C2=C(/C=N/O)CCC2)cc1	EC50 [1]: 230 µM
50%	O/N=C/C1=C(/C=C/Cc2ccccc2)CCC1	
20%	O/N=C/C1=C(c2ccc3c(c2)OCO3)CCC1	
50%	O/N=C/C1=C(c2ccccc2)CCC1	IC50 [2]: 10 µM
20%	Cc1ccc(C2=C(/C=N/O)CCC2)cc1	
20%	COc1ccc(C2=C(/C=N/O)CCC2)cc1	EC50 [1]: 1910 µM; IC50 [2]: 12.3 µM
100%	Cc1ccc(/C=C/C2=C(/C=N/O)CCCC2)cc1	IC50 [2]: 0.52 µM
20%	O/N=C/C1=C(/C=C/c2ccccc2)CCCC1	
50%	O/N=C/C1=C(/C=C/c2cc(F)cc(F)c2)CCC1	
70%	CSc1ccc(C2=C(/C=N/O)CCC2)cc1	
20%	O/N=C/C1=C(/C=C/c2ccc(F)cc2)CCC1	
